Residue numbers refer to the chain shown, from its start. Where two headings read alike, the source gives them in different places.
What was measured:
AIRE-PHD1 Asp304Ala [1] = target: T1, AIRE-PHD1 Asp304Ala (Homo sapiens, UniProt O43918, D304A); assay: Isothermal titration calorimetry; assay type: binding; conditions: AIRE-PHD1 Asp304Ala mutant, ITC 23°C, pH 7.2
T1 sequence (O43918 293-354 D304A): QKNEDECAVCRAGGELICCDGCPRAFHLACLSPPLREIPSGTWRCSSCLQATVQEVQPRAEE
Procedure, shortened: (§1)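 Recombinant AIRE-PHD1 (Gln293–Glu354) point mutants, made by overlap-extension PCR and mass-verified by MALDI, at 40–85 μM in 20 mM phosphate, 150 mM NaCl, 2 mM β-mercaptoethanol, 50 μM ZnCl2, pH 7.2. Synthetic H3 1–10 peptides (0.54–2.5 mM) were injected 28–57 times at 15 min spacing, 23°C, stirring 307 rpm. Heats were corrected for dilution and fitted to a one-site model by nonlinear least squares. Run in duplicate.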

AIRE-PHD1 Glu307Ala [2] = target: T2, AIRE-PHD1 Glu307Ala (Homo sapiens, UniProt O43918, E307A); assay: Isothermal titration calorimetry; assay type: binding; conditions: AIRE-PHD1 Glu307Ala mutant, ITC 23°C, pH 7.2
T2 sequence (O43918 293-354 E307A): T1 sequence (O43918 293-354 D304A) with A12D, E15A
Procedure, shortened: as §1

AIRE-PHD1 wild type [3] = target: T3, AIRE-PHD1 wild type (Homo sapiens, UniProt O43918); conditions: AIRE-PHD1 wt, ITC; previous experiments; ref [22]; cited from earlier work
T3 sequence (O43918 293-354): T1 sequence (O43918 293-354 D304A) with A12D

AIRE-PHD1 Glu298Ala [4] = target: T4, AIRE-PHD1 Glu298Ala (Homo sapiens, UniProt O43918, E298A); assay: Isothermal titration calorimetry; assay type: binding; conditions: AIRE-PHD1 Glu298Ala mutant, ITC 23°C, pH 7.2
T4 sequence (O43918 293-354 E298A): T1 sequence (O43918 293-354 D304A) with E6A, A12D
Procedure, shortened: as §1

AIRE-PHD1 wild type [5] = target: T3, AIRE-PHD1 wild type; assay: Isothermal titration calorimetry; assay type: binding; conditions: for ΔG / −TΔS: AIRE-PHD1 wt, ITC 23°C, pH 7.2, duplicate, ND = not detectable
AIRE-PHD1 wild type [6] = target: T3, AIRE-PHD1 wild type; assay: Tryptophan fluorescence titration; assay type: binding
GST-AIRE-PHD1 = assay: Peptide pull-down / in vitro binding assays; design: species or system human; conditions: in vitro: fluorescence titrations, ITC and peptide pull-down assays
[7] = target: first PHD finger of autoimmune regulator (AIRE-PHD1), wild type (human) (UniProt O43918); assay: other fluorescence titration
[8] = target: first PHD finger of autoimmune regulator (AIRE-PHD1), wild type (human) (UniProt O43918); assay: ITC
[9] = target: T5, first PHD finger of autoimmune regulator (AIRE-PHD1), wild type (human, UniProt O43918 293-354); assay: other fluorescence titration
T5 sequence (looked up): T1 sequence (O43918 293-354 D304A) with A12D

[10] = target: T5, first PHD finger of autoimmune …; assay: ITC
AIRE-PHD1 Asp304Ala [11] = target: T6, AIRE-PHD1 Asp304Ala (human, UniProt O43918 293-354, Asp304Ala); assay: other fluorescence titration
T6 sequence (looked up): T1 sequence (O43918 293-354 D304A)

AIRE-PHD1 Glu298Ala [12] = target: T7, AIRE-PHD1 Glu298Ala (human, UniProt O43918 293-354, Glu298Ala); assay: other fluorescence titration
T7 sequence (looked up): T1 sequence (O43918 293-354 D304A) with E6A, A12D

AIRE-PHD1 Glu307Ala [13] = target: T8, AIRE-PHD1 Glu307Ala (human, UniProt O43918 293-354, Glu307Ala); assay: other fluorescence titration
T8 sequence (looked up): T1 sequence (O43918 293-354 D304A) with A12D, E15A

AIRE-PHD1 Asp304Ala [14] = target: T6, AIRE-PHD1 Asp304Ala; assay: ITC
AIRE-PHD1 Glu298Ala [15] = target: T7, AIRE-PHD1 Glu298Ala; assay: ITC
AIRE-PHD1 Glu307Ala [16] = target: T8, AIRE-PHD1 Glu307Ala; assay: ITC

C[C@H](N)C(=O)N[C@@H](CCCNC(=N)N)C(=O)N[C@H](C(=O)N[C@@H](CCCCN)C(=O)N[C@@H](CCC(N)=O)C(=O)N[C@H](C(=O)N[C@@H](C)C(=O)N[C@@H](CCCNC(=N)N)C(=O)N[C@@H](CCCCN)C(=O)N[C@@H](CO)C(=O)O)[C@@H](C)O)[C@@H](C)O [H3K4me0]
ΔG (AIRE-PHD1 Asp304Ala [1]): -5.2 ± 0.4 kcal/mol
ΔH (AIRE-PHD1 Asp304Ala [1]): -5.3 ± 0.4 kcal/mol
−TΔS (AIRE-PHD1 Asp304Ala [1]): 0.1 ± 0.4 kcal/mol
ΔG (AIRE-PHD1 Glu307Ala [2]): -5.9 ± 0.1 kcal/mol
ΔH (AIRE-PHD1 Glu307Ala [2]): -6.7 ± 0.1 kcal/mol
−TΔS (AIRE-PHD1 Glu307Ala [2]): 0.7 ± 0.1 kcal/mol
ΔG (AIRE-PHD1 wild type [3]): -7.1 ± 0.1 kcal/mol
ΔH (AIRE-PHD1 wild type [3]): -9.3 ± 0.1 kcal/mol
−TΔS (AIRE-PHD1 wild type [3]): 2.2 ± 0.1 kcal/mol
ΔG (AIRE-PHD1 Glu298Ala [4]): -5.9 ± 0.1 kcal/mol
ΔH (AIRE-PHD1 Glu298Ala [4]): -7.2 ± 0.1 kcal/mol
−TΔS (AIRE-PHD1 Glu298Ala [4]): 1.3 ± 0.1 kcal/mol

C[C@H](N)C(=O)N[C@@H](CCCNC(=N)N)C(=O)N[C@H](C(=O)N[C@@H](CCCCN)C(=O)N[C@@H](CCC(N)=O)C(=O)N[C@H](C(=O)N[C@@H](C)C(=O)N[C@@H](C)C(=O)N[C@@H](CCCCN)C(=O)N[C@@H](CO)C(=O)O)[C@@H](C)O)[C@@H](C)O [H3R8AK4me0]
ΔG (AIRE-PHD1 wild type [5]): -5.8 ± 0.3 kcal/mol
−TΔS (AIRE-PHD1 wild type [5]): 1.6 ± 0.3 kcal/mol

C[C@H](N)C(=O)N[C@@H](CCCNC(=N)N)C(=O)N[C@H](C(=O)N[C@@H](CCCCN)C(=O)N[C@@H](CCC(N)=O)C(=O)N[C@H](C(=O)N[C@@H](C)C(=O)N[C@@H](CCCNC(=N)N)C(=O)N[C@@H](CCCCN)C(=O)N[C@@H](COP(=O)(O)O)C(=O)O)[C@@H](C)O)[C@@H](C)O [H3S10Ph K4me0]
Kd (AIRE-PHD1 wild type [6]): 7.6 ± 1.2 µM
Kd (AIRE-PHD1 wild type [5]): 24.7 ± 0.2 µM
ΔG (AIRE-PHD1 wild type [5]): -6.3 ± 0.1 kcal/mol
−TΔS (AIRE-PHD1 wild type [5]): 3.3 ± 0.1 kcal/mol

H3R2me2asK4me0: H3 1-10 peptide, asymmetric di-methylation of R2
AIRE-PHD1 binding (in words) (GST-AIRE-PHD1): strongly reduced AIRE-PHD1 binding

histone H3 peptide (1-10) mono-methylated at R2, H3R2me1K4me0
Kd [7]: 248 µM
Kd [8]: 199 µM
dH [8]: -4.6 kcal/mol

histone H3 peptide (1-10) phosphorylated at S10, H3S10PhK4me0
Kd [7]: 7.6 µM
Kd [8]: 24.7 µM

ARTKQTAAKS [mutant histone H3 peptide (1-10) H3R8AK4me0]
Kd [9]: 52.8 ± 4.9 µM
Kd [10]: 55.9 µM
dH [10]: -7.3 ± 0.3 kcal/mol

ARTKQTARKS [non-modified histone H3 tail peptide H3K4me0 (residues 1-10)]
Kd (AIRE-PHD1 Asp304Ala [11]): 80 µM
Kd (AIRE-PHD1 Glu298Ala [12]): 28.1 ± 2.1 µM
Kd (AIRE-PHD1 Glu307Ala [13]): 19 ± 2.4 µM
Kd (AIRE-PHD1 Asp304Ala [14]): 123 ± 6.7 µM
dH (AIRE-PHD1 Asp304Ala [14]): -5.3 ± 0.4 kcal/mol
Kd (AIRE-PHD1 Glu298Ala [15]): 43.4 ± 0.5 µM
dH (AIRE-PHD1 Glu298Ala [15]): -7.2 ± 0.1 kcal/mol
Kd (AIRE-PHD1 Glu307Ala [16]): 40.6 ± 0.5 µM
dH (AIRE-PHD1 Glu307Ala [16]): -6.7 ± 0.1 kcal/mol

From paper PMC2685098 (Nucleic Acids Research, 2009)
